A short description of series [1]: Cytotoxicity against mouse betaTC3 cells assessed as cellular membrane damage at 10 uM after 24 hrs by LDH release assay. The class given is cell-based. To be noted: beta-tc3, 24 h. The procedure, abridged:
(§1)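 βTC-3 insulinoma cells seeded at 10,000 per well and cultured 24 or 48 h, then exposed to compound for 24 h. LDH in the medium measured as a marker of membrane damage. Release expressed as percentage of that from cells given methanol alone. Mean ± SD, n = 4; significance taken at p < 0.05.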
In general terms: Release of lactate dehydrogenase indicates damage to the cell membrane.

Series [2] can be described thus: Cytotoxicity against mouse betaTC3 cells assessed as cellular membrane damage at 25 uM after 24 hrs by LDH release assay. Particulars: beta-tc3, 24 h. Type of series: cell-based. The gist of the method: as §1
Series [3] can be described thus: Cytotoxicity against mouse betaTC3 cells assessed as cell viability at 25 uM after 48 hrs by MTT assay relative to control. The class given is cell-based, Beta-TC3. To be noted: read-out: Activity. The procedure, abridged:
(§2)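 βTC-3 insulinoma cells seeded at 10,000 per well and cultured 24 and 48 h before exposure to natural LPC species or 2-methoxy sulfur analogues at 10 or 25 µM. Incubation for 24 or 48 h. Viability measured by MTT colorimetric assay and expressed as % of untreated cells, mean ± SD of four independent experimental repeats.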
(In general: Tetrazolium assays rely on reduction of a dye to a coloured formazan, in cell work by metabolically active cells.)

Series [4] can be described thus: Cytotoxicity against mouse betaTC3 cells assessed as cell viability at 25 uM after 24 hrs by MTT assay relative to control. The class given is cell-based, Beta-TC3. To be noted: read-out: Activity. The gist of the method: as §2
A short description of series [5]: Cytotoxicity against mouse betaTC3 cells assessed as cell viability at 10 uM after 48 hrs by MTT assay relative to control. Type of series: cell-based, Beta-TC3. Particulars: read-out: Activity. The procedure, abridged:
as §2

Series [6] is described as follows: Cytotoxicity against mouse betaTC3 cells assessed as cell viability at 10 uM after 24 hrs by MTT assay relative to control. Type of series: cell-based, Beta-TC3. To be noted: read-out: Activity. The procedure, abridged:
as §2

For `CCCCCCCCCCCCCCCC(=O)OC[C@@H](O)COP(=O)([O-])OCC[N+](C)(C)C`, the Activity result in series [1] is “Toxic”; in series [2] it was 16.8%. The viability at 48 h, 25 µM in series [3] came to 20.1%. Moreover, in series [4], the viability at 24 h, 25 µM turned out to be 29.7%. Further, the viability at 48 h, 10 µM in series [5] amounted to 59.8%. Also, the viability at 24 h, 10 µM in series [6] came out at 73.1%.
For the compound `CCCCCCCCCCCCCCCCCC(=O)OC[C@@H](O)COP(=O)([O-])OCC[N+](C)(C)C`, the Activity result in series [1] was “Toxic”. Further, in series [3], the viability at 48 h, 25 µM was determined as 29.5%. For the same compound, the viability at 24 h, 25 µM in series [4] was found to be 38.7%. The viability at 48 h, 10 µM in series [5] was 59.3%. In series [6], the viability at 24 h, 10 µM was 88.8%.
On to `CCCCCCCC/C=C\CCCCCCCC(=O)OC[C@@H](O)COP(=O)([O-])OCC[N+](C)(C)C`, for which, in series [2], the Activity is 9.04%. Also, the viability at 48 h, 25 µM in series [3] was found to be 68.5%. Besides, in series [4], the viability at 24 h, 25 µM worked out at 81.1%. The viability at 48 h, 10 µM in series [5] was 93.4%. Further, the viability at 24 h, 10 µM in series [6] worked out at 130%.
For `CCCCCCCCCCCCCC(=O)OCC(COP(=O)([S-])OCC[N+](C)(C)C)OC` (mixture of isomers), the viability at 48 h, 25 µM in series [3] is 41.1%. Further, the viability at 24 h, 25 µM in series [4] came out at 73.7%. In series [5], the viability at 48 h, 10 µM worked out at 101%. In addition, in series [6], the viability at 24 h, 10 µM came out at 112%.
For `CCCCCCCCCCCCCCCCCC(=O)OCC(COP(=O)([S-])OCC[N+](C)(C)C)OC` (mixture of isomers), in that order: 50.9%, 82.9%, 61.4% and 90.3%.
The like results for `CCCCCCCCCCCC(=O)OCC(COP(=O)([S-])OCC[N+](C)(C)C)OC` (racemic) were, in that order, 71.1%, 90.7%, 106% and 90.2%.
For the compound `CCCCCCCCCCCCCCCC(=O)OCC(COP(=O)([S-])OCC[N+](C)(C)C)OC` (racemic), in series [3], the viability at 48 h, 25 µM came to 44.2%. Moreover, the viability at 24 h, 25 µM in series [4] amounted to 60.4%. Moreover, the viability at 48 h, 10 µM in series [5] is 87.7%. Also, the viability at 24 h, 10 µM in series [6] is 105%.
For `CCCCCCCC/C=C\CCCCCCCC(=O)OCC(COP(=O)([S-])OCC[N+](C)(C)C)OC` (racemic), in that order: 133%, 144%, 92.4% and 121%.
For `CCCCCCCCCCCC(=O)OCC(COP(=S)([S-])OCC[N+](C)(C)C)OC` (racemic), in that order: 41.8%, 83.7%, 98.2% and 87.1%.
With `CCCCCCCCCCCCCC(=O)OCC(COP(=S)([S-])OCC[N+](C)(C)C)OC` (racemic), in series [3], the viability at 48 h, 25 µM is 35.8%. Also, the viability at 24 h, 25 µM in series [4] amounted to 64.7%. Also, in series [5], the viability at 48 h, 10 µM worked out at 87.9%. Besides, in series [6], the viability at 24 h, 10 µM was 104%.
Regarding `CCCCCCCCCCCCCCCC(=O)OCC(COP(=S)([S-])OCC[N+](C)(C)C)OC` (racemic), in series [3], the viability at 48 h, 25 µM stood at 37.4%. In addition, the viability at 24 h, 25 µM in series [4] is 58.7%. For the same compound, the viability at 48 h, 10 µM in series [5] was 100%. Further, in series [6], the viability at 24 h, 10 µM was determined as 112%.
For `CCCCCCCCCCCCCCCCCC(=O)OCC(COP(=S)([S-])OCC[N+](C)(C)C)OC` (racemic), in that order: 38.9%, 63.1%, 96.8% and 85.8%.
As to `CCCCCCCC/C=C\CCCCCCCC(=O)OCC(COP(=S)([S-])OCC[N+](C)(C)C)OC` (racemic), in series [3], the viability at 48 h, 25 µM amounted to 112%. The viability at 24 h, 25 µM in series [4] was 111%. Further, the viability at 48 h, 10 µM in series [5] worked out at 95.9%. Further, the viability at 24 h, 10 µM in series [6] was determined as 90.5%.
With `CCCCCCCCCCCC(=O)OC[C@@H](O)COP(=O)([O-])OCC[N+](C)(C)C` [LYSOPHOSPHATIDYLCHOLINE], the Activity in series [2] is 16.8%. Further, in series [3], the viability at 48 h, 25 µM was 67.1%. Moreover, the viability at 24 h, 25 µM in series [4] was 83%. In addition, the viability at 48 h, 10 µM in series [5] is 86.1%. Moreover, the viability at 24 h, 10 µM in series [6] came out at 106%.
`CCCCCCCCCCCCCC(=O)OC[C@@H](O)COP(=O)([O-])OCC[N+](C)(C)C` [LYSOPHOSPHATIDYLCHOLINE]: the Activity result in series [1] was “Toxic”. In addition, in series [3], the viability at 48 h, 25 µM came out at 7.5%. Further, in series [4], the viability at 24 h, 25 µM was determined as 26.3%. Besides, the viability at 48 h, 10 µM in series [5] stood at 53.1%. For the same compound, the viability at 24 h, 10 µM in series [6] is 75.5%.

These data come from ChEMBL document CHEMBL3091382, “The chemical synthesis and cytotoxicity of new sulfur analogues of 2-methoxy-lysophosphatidylcholine” (Bioorg Med Chem Lett, 2013).
